The source made the active and inactive calls. The rule behind the calls is not given here.

The subject of one assay is Cladosporium herbarum. The experiment in a line: Antifungal activity against Cladosporium herbarum DSM 62121 at 5 ug/disk after 24 hrs by agar diffusion assay. In kind it is functional. The settings on record: for zone of inhibition at 5 µg/disc: DSM 62121, 24 h, read-out: IZ.
A further assay concerns Bacillus subtilis. Nature of the assay: Antibacterial activity against Bacillus subtilis DSM 2109 at 5 ug/disk after 24 hrs by agar diffusion assay. In kind it is functional, organism-based.
The subject of the next assay is Escherichia coli. The experiment in a line: Antibacterial activity against Escherichia coli DSM 10290 at 5 ug/disk after 24 hrs by agar diffusion assay. The class given is functional, organism-based.
The next assay deals with MCF7. Nature of the assay: Cytotoxicity against human MCF7 cells after 24 hrs by MTT assay. In kind it is functional, cell-based. The settings on record: MCF7, 24 h. Put shortly:
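MCF7 cells were exposed to compounds for 24 h, and viability was read as MTT reduction by absorbance of reduced MTT at 560 nm. DMSO served as control. Data are mean ± SEM, n = 3.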

The test system of the next assay is Cladosporium cucumerinum. The experiment in a line: Antifungal activity against Cladosporium cucumerinum DSM 62122 at 5 ug/disk after 24 hrs by agar diffusion assay. In kind it is functional. Conditions: for zone of inhibition at 5 µg/disc: DSM 62122, 24 h, read-out: IZ.
In another assay the test system is Saccharomyces cerevisiae. Nature of the assay: Antifungal activity against Saccharomyces cerevisiae DSM 1333 at 5 ug/disk after 24 hrs by agar diffusion assay. In kind it is functional, organism-based.
The test system of another assay is HeLa. The experiment in a line: Cytotoxicity against human HeLa cells after 24 hrs by MTT assay. The class given is functional, cell-based.
A further assay relates to H4IIE. Nature of the assay: Cytotoxicity against rat H4IIE cells after 24 hrs by MTT assay. In kind it is functional, cell-based.
Assay [1] is described as follows: Cytotoxicity against mouse L1578Y cells after 24 hrs by MTT assay. The class given is functional, cell-based.
Another assay relates to PC-12. The experiment in a line: Cytotoxicity against rat PC12 cells after 24 hrs by MTT assay. In kind it is functional, cell-based.

Take `C/C=C1\NC(=O)[C@H](Cc2ccccc2)NC(=O)C(C(C)C)NC(=O)C(C(C)C)NC(=O)[C@H](NC(=O)[C@H](NC(=O)[C@H](CCCN)NC(=O)[C@H]2CCCN2C(=O)C(NC(=O)C(NC(=O)C(NC(=O)[C@@H](CCC(=O)O)NC(=O)CCCC(O)CC(C)C)C(C)C)C(C)C)C(C)C)[C@@H](C)CC)[C@@H](C)OC(=O)C(C(C)C)NC1=O` (some centres undefined) [KAHALALIDE S]: the outcome in the assay on Cladosporium herbarum, with Bacillus subtilis, in the assay on Escherichia coli, in the assay on Cladosporium cucumerinum and in the assay with Saccharomyces cerevisiae was inactive. The IC50 in the assay with MCF7 worked out at 3.55 µM.

As to NYSTATIN, the inhibition zone (IZ) with Cladosporium herbarum was found to be 19 mm; with Cladosporium cucumerinum, 39 mm.

For `C/C=C1\NC(=O)[C@H](Cc2ccccc2)NC(=O)[C@@H](C(C)C)NC(=O)[C@@H]([C@H](C)CC)NC(=O)[C@H](NC(=O)[C@H](NC(=O)[C@H](CCCN)NC(=O)[C@H]2CCCN2C(=O)[C@H](NC(=O)[C@@H](NC(=O)[C@@H](NC(=O)[C@H](NC(=O)CCCC(C)C)C(C)C)[C@@H](C)O)C(C)C)C(C)C)[C@H](C)CC)[C@H](C)OC(=O)[C@H](C(C)C)NC1=O` [KAHALALIDE F], the figures for the zone of inhibition at 5 µg/disc with Cladosporium herbarum and with Cladosporium cucumerinum were 17 mm and 24 mm, respectively. Moreover, the result in the assay with Bacillus subtilis, in the assay with HeLa, in the assay on Escherichia coli, in the assay with H4IIE, in the assay with PC-12 and in the assay with Saccharomyces cerevisiae was inactive. For the same compound, the IC50 in the assay with MCF7 was 0.22 µM; in assay [1], 4.26 µM.

Regarding `CC(C)CCCCCC1CC(=O)N[C@H](C)C(=O)N[C@H](C)C(=O)NC(CC(C)C)C(=O)N2CCC[C@H]2C(=O)NC(CC(C)C)C(=O)N[C@@H](Cc2c[nH]c3ccccc23)C(=O)O1` (some centres undefined) [KAHALALIDE E], in the assay on MCF7, the IC50 worked out at 4.5 µM.

As for `C/C=C1\NC(=O)[C@H](Cc2ccccc2)NC(=O)C(C(C)C)NC(=O)C(C(C)C)NC(=O)[C@H](NC(=O)[C@H](NC(=O)[C@H](CCCN)NC(=O)[C@H]2CCCN2C(=O)C(NC(=O)C(NC(=O)C(NC(=O)[C@@H](CCC(=O)O)NC(=O)CCCCCC(C)C)C(C)C)C(C)C)C(C)C)[C@@H](C)CC)[C@@H](C)OC(=O)C(C(C)C)NC1=O` (some centres undefined) [KAHALALIDE R], the zone of inhibition at 5 µg/disc in the assay on Cladosporium herbarum is 16 mm; in the assay on Cladosporium cucumerinum, 24 mm. In addition, the outcome in the assay on Bacillus subtilis, in the assay with HeLa, in the assay on Escherichia coli, with H4IIE, in the assay with PC-12 and in the assay on Saccharomyces cerevisiae was inactive. In addition, the IC50 in the assay on MCF7 came to 0.14 µM; in assay [1], 4.28 µM.

Source of the values: ChEMBL document CHEMBL1158097, “Kahalalide derivatives from the Indian sacoglossan mollusk Elysia grandifolia” (J Nat Prod, 2006).
